In ChEMBL document CHEMBL1949495, “Synthesis and cytotoxicity evaluation of biaryl-based chalcones and their potential in TNFα-induced nuclear factor-κB activation inhibition” (Eur J Med Chem, 2012):

How the values were obtained:
Type in all cases: functional, cell-based
HepG2 = test: Cytotoxicity against human HepG2 cells assessed as total cell protein after 48 hrs by SRB assay; conditions: HepG2, 48 h
Outline: (§1)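 Cells kept in RPMI-1640 with 2 mM glutamine, 10% FBS, penicillin/streptomycin, 37 °C, 5% CO2. Seeded 5000 cells/well, grown 24 h, then serial dilutions from 10 mM DMSO stocks added in medium (final DMSO 0.5%), triplicate, 48 h. TCA fixation at 4 °C for 1 h, 0.4% SRB stain, dye solubilized in 10 mM Tris pH 10.4, OD 515 nm. IC50 by nonlinear regression of % control viability vs log concentration; experiments repeated at least twice.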

A549 = test: Cytotoxicity against human A549 cells assessed as total cell protein after 48 hrs by SRB assay; conditions: A549, 48 h; outline: as §1
[1] = Cytotoxicity against human CNE2 cells assessed as total cell protein after 48 hrs by SRB assay; conditions: CNE-2, 48 h; outline: as §1
MCF7 = test: Cytotoxicity against human MCF7 cells assessed as total cell protein after 48 hrs by SRB assay; conditions: MCF7, 48 h; outline: as §1
SW480 = test: Cytotoxicity against human SW480 cells assessed as total cell protein after 48 hrs by SRB assay; conditions: SW480, 48 h; outline: as §1

Structure (SMILES)	IC50 (HepG2)	IC50 (A549)	IC50 [1]	IC50 (MCF7)	IC50 (SW480)
COc1cc(/C=C/C(=O)c2cccc(-c3cccc(F)c3)c2)ccc1O	6.83 µM	9.9 µM	5.69 µM	14.2 µM	6.74 µM
O=C(/C=C/c1ccc(Cl)cc1)c1cccc(-c2cccc(F)c2)c1	10.4 µM	15.4 µM	9.06 µM	18.2 µM	16.9 µM
O=C(/C=C/c1cccc(Br)c1)c1cccc(-c2cccc(F)c2)c1	6.98 µM	9.12 µM	6.55 µM	12.7 µM	8.61 µM
COc1ccccc1/C=C/C(=O)c1cccc(-c2cccc(F)c2)c1	15.4 µM	15.5 µM	10.4 µM	18.9 µM	16.6 µM
COc1ccc(/C=C/C(=O)c2cccc(-c3cccc(F)c3)c2)cc1	1.72 µM	2.44 µM	0.74 µM	3.08 µM	4.51 µM
COc1ccc(/C=C/C(=O)c2cccc(-c3cccc(F)c3)c2)cc1OC	1.17 µM	1.94 µM	0.77 µM	4.62 µM	2.97 µM
COc1cccc(/C=C/C(=O)c2cccc(-c3cccc(F)c3)c2)c1OC	9.2 µM	8.9 µM	10 µM	11.7 µM	13.5 µM
O=C(/C=C/c1ccccc1Br)c1cccc(-c2cccc(F)c2)c1	12.8 µM	12.4 µM	8.91 µM	20 µM	14.8 µM
O=C(/C=C/c1ccc(Br)cc1)c1cccc(-c2cccc(F)c2)c1	9.92 µM	19.8 µM	10.5 µM	18.3 µM	18.2 µM
O=C(/C=C/c1cccc(-c2ccc(F)cc2)c1)c1ccc(F)cc1	12.3 µM	12.2 µM	7.39 µM	14.1 µM	13.5 µM
O=C(/C=C/c1cccc(-c2ccc(F)cc2)c1)c1ccc(O)cc1	5.12 µM	8.36 µM	5.51 µM	10.8 µM	12 µM
COc1ccc(/C=C/C(=O)c2ccc(N)c(-c3ccc(F)cc3)c2)cc1	3.75 µM	4.31 µM	1.6 µM	7.58 µM	7.23 µM
COc1ccc(/C=C/C(=O)c2ccc(NC(C)=O)c(-c3ccc(F)cc3)c2)cc1OC	5.63 µM	7.38 µM	2.74 µM	15 µM	5.35 µM
COc1ccc(/C=C/C(=O)c2ccc(N)c(-c3ccc(F)cc3)c2)cc1OC	3.78 µM	8.63 µM	3.51 µM	15 µM	6.64 µM
COc1ccc(/C=C/C(=O)c2ccc(N)c(-c3ccc(F)cc3)c2)c(OC)c1	7.74 µM	14.4 µM	6.29 µM	10.8 µM	12.4 µM
COc1ccc(OC)c(/C=C/C(=O)c2ccc(N)c(-c3ccc(F)cc3)c2)c1	4.01 µM	7.04 µM	6.71 µM	8.92 µM	7.83 µM
COc1cccc(/C=C/C(=O)c2ccc(N)c(-c3ccc(F)cc3)c2)c1OC	7.37 µM	13.3 µM	11.3 µM	13.3 µM	12.5 µM

Structure (SMILES)	IC50 (HepG2)	IC50 (A549)	IC50 [1]	IC50 (MCF7)	IC50 (SW480)
COc1cc(/C=C/C(=O)c2ccc(N)c(-c3ccc(F)cc3)c2)ccc1O	4.3 µM	12.2 µM	5.75 µM	10.5 µM	8.35 µM
COc1cc(/C=C/C(=O)c2ccc(N)c(-c3ccc(F)cc3)c2)cc(OC)c1OC	4.21 µM	6.07 µM	4.6 µM	9.03 µM	6.12 µM
Nc1ccc(C(=O)/C=C/c2ccc(O)c(F)c2)cc1-c1ccc(F)cc1	11.7 µM	24.5 µM	18.1 µM	18.3 µM	31.7 µM
COc1cc(/C=C/C(=O)c2ccc(N)c(-c3ccc(F)cc3)c2)cc(Br)c1O	4.73 µM	> 50 µM	25.5 µM	40.5 µM	22.9 µM
COc1ccc(/C=C/C(=O)c2ccc(N)c(-c3ccc(F)cc3)c2)cc1O	–	0.94 µM	–	–	–
COc1ccc(-c2cc(C(=O)/C=C/c3ccc(F)cc3)ccc2N)cc1OC	8.96 µM	18 µM	7.93 µM	19.4 µM	14.7 µM
COc1ccc(/C=C/C(=O)c2ccc(N)c(-c3ccc(OC)c(OC)c3)c2)c(OC)c1	2.13 µM	2.21 µM	8.34 µM	6.49 µM	9.3 µM
COc1ccc(OC)c(/C=C/C(=O)c2ccc(N)c(-c3ccc(OC)c(OC)c3)c2)c1	2.1 µM	6.2 µM	6.59 µM	6.33 µM	6.49 µM
COc1ccc(-c2cc(C(=O)/C=C/c3cccc(OC)c3OC)ccc2N)cc1OC	5.36 µM	6.54 µM	6.6 µM	10.2 µM	8.33 µM
COc1ccc(-c2cc(C(=O)/C=C/c3cc(OC)c(OC)c(OC)c3)ccc2N)cc1OC	2.68 µM	4.62 µM	4.33 µM	6.58 µM	5.63 µM
COc1ccc(/C=C/C(=O)c2cccc(Br)c2)cc1	–	34.2 µM	–	–	–
COc1ccc(/C=C/C(=O)c2cccc(Br)c2)cc1OC	–	9.43 µM	–	–	–
COc1ccc(/C=C/C(=O)c2cccc(Br)c2)cc1O	–	5.88 µM	–	–	–
COc1ccc(/C=C/C(=O)c2cccc(-c3ccc(F)cc3)c2)cc1	5.65 µM	11.2 µM	5.55 µM	16.4 µM	8.35 µM
COc1ccc(/C=C/C(=O)c2cccc(-c3ccc(F)cc3)c2)cc1OC	5.37 µM	11.8 µM	5.55 µM	11.6 µM	6.49 µM
COc1ccc(/C=C/C(=O)c2cccc(-c3cccc(F)c3)c2)cc1O	–	0.5 µM	–	–	–
COc1ccc(/C=C/C(=O)c2cccc(-c3ccc(F)nc3)c2)cc1O	–	2.06 µM	–	–	–
